Experimental data gathered from unrelated publications.
Compare with care: the assays were run in different laboratories.
Effect on: cell growth or viability

`Cc1cccc(F)c1NC(=N)CC(O)c1cc2c(F)cc(F)cc2c2cc(C(F)(F)F)ccc12` (stereo not drawn) gave an IC50 of 22.8 µM (HepG2; neutral red; 24 h).
With `Nc1c(C(=O)NCc2ccc(F)cc2)sc2nc(-c3ccccc3)ccc12` the IC50 was > 100 µM (HepG2; 72 h).
`N=C(CC(O)c1cc2c(F)cc(F)cc2c2cc(C(F)(F)F)ccc12)Nc1cc(F)c(F)c(F)c1` (stereo not drawn) gave an IC50 of 18.3 µM (HepG2; neutral red; 24 h).
`COc1ccc(-c2cc(C(F)(F)F)c3c(N)c(C(=O)NC4CC4)sc3n2)cc1` gave an IC50 of > 100 µM (HepG2; 72 h).
With `N=C(CC(O)c1cc2c(F)cc(F)cc2c2cc(C(F)(F)F)ccc12)Nc1ccc(N2CCC(F)(F)CC2)cc1` (stereo not drawn) the IC50 was 53.8 µM (HepG2; neutral red; 24 h).
The viability of `O=C(Nc1ccc(Cl)cc1)Nc1cccc(-c2cn(Cc3ccc(Br)cc3)nn2)c1` is reported as 60.5% (Huh-7; CCK-8; 50 µM, 48 h).
`CN(C)C(=O)c1sc2nc(-c3ccccc3)ccc2c1N` has an IC50 of > 100 µM (HepG2; 72 h).
For `O=C1[O][Pt]2([NH][C@@H]3CCCC[C@H]3[NH]2)[O]C1=O`, the IC50 was 32.2 µM (THLE3; imaging; 72 h).
`N.N.[Cl][Pt][Cl]` has an inhibition of 100% (Ramos; ATP luminescence; 10 µM, 72 h).
